Drawing on ChEMBL document CHEMBL4400518, “Synthesis, antimicrobial and cytotoxic activities, and molecular docking studies of N-arylsulfonylindoles containing an aminoguanidine, a semicarbazide, and a thiosemicarbazide moiety” (Eur J Med Chem, 2019), this text covers MIC for 14 compounds.

Holding throughout (type): functional
Assay [1] relates to Streptococcus pneumoniae. Description: Antibacterial activity against Streptococcus pneumoniae CMCC 31968 measured after 24 hrs by ELISA. Particulars: CMCC 31968, 24 h. (ELISA stands for enzyme-linked immunosorbent assay.)
Assay [2] has as its system Escherichia coli. Nature of the assay: Antibacterial activity against Escherichia coli CMCC 25922 measured after 24 hrs by ELISA. To be noted: CMCC 25922, 24 h. The essentials: (§1)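 Broth microdilution MIC. Mid-log bacteria in MHB or TSB diluted 1000-fold, inoculated at 10^5 CFU/mL. Compounds added from DMSO stocks; final DMSO at most 0.05%. Incubation 24 h at 37 °C. Growth read as absorbance at 630 nm. MIC taken as the lowest concentration giving complete growth inhibition. Three independent experiments.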

Assay [3] has as its system Escherichia coli. Nature of the assay: Antibacterial activity against Escherichia coli CMCC 44568 measured after 24 hrs by ELISA. Particulars: CMCC 44568, 24 h. An outline of the steps: as §1
Assay [4] relates to Staphylococcus aureus. Description: Antibacterial activity against methicillin-resistant Staphylococcus aureus ATCC 33591 measured after 24 hrs by ELISA. To be noted: ATCC 33591, 24 h. An outline of the steps:
(§2)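 Broth serial dilution MIC. Mid-log bacteria in Mueller-Hinton or Tryptone Soya broth, diluted 1000-fold and inoculated at 10^5 CFU/mL. Compounds from DMSO stock, final DMSO ≤0.05%. Incubated 24 h at 37 °C; growth read as absorbance at 630 nm. MIC is the lowest concentration giving complete growth inhibition. Three independent experiments.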

Assay [5] concerns Streptococcus pyogenes. Nature of the assay: Antibacterial activity against Streptococcus pyogenes CMCC 32067 measured after 24 hrs by ELISA. To be noted: CMCC 32067, 24 h. The essentials:
as §1

Assay [6] deals with Bacillus subtilis. Description: Antibacterial activity against Bacillus subtilis CMCC 63501 measured after 24 hrs by ELISA. To be noted: CMCC 63501, 24 h. The essentials:
as §1

Assay [7] has as its system Escherichia coli. Nature of the assay: Antibacterial activity against multidrug-resistant Escherichia coli ATCC BAA-196 measured after 24 hrs by ELISA. To be noted: ATCC BAA-196, 24 h. The essentials: as §2
Assay [8] relates to Pseudomonas aeruginosa. Description: Antibacterial activity against multidrug-resistant Pseudomonas aeruginosa ATCC BAA-2111 measured after 24 hrs by ELISA. To be noted: ATCC BAA-2111, 24 h. An outline of the steps: as §2
In assay [9] the test system is Pseudomonas aeruginosa. Nature of the assay: Antibacterial activity against Pseudomonas aeruginosa CMCC 10104 measured after 24 hrs by ELISA. Particulars: CMCC 10104, 24 h. The essentials: as §1
In assay [10] the test system is Staphylococcus aureus. Nature of the assay: Antibacterial activity against Staphylococcus aureus CMCC(B) 26003 measured after 24 hrs by ELISA. Particulars: CMCC(B) 26003, 24 h. An outline of the steps:
as §1

Assay [11] relates to Enterococcus faecalis. Description: Antibacterial activity against Enterococcus faecalis CMCC 29212 measured after 24 hrs by ELISA. Particulars: CMCC 29212, 24 h. An outline of the steps:
as §1

The test system of assay [12] is Pseudomonas aeruginosa. Description: Antibacterial activity against Pseudomonas aeruginosa CMCC 27853 measured after 24 hrs by ELISA. Particulars: CMCC 27853, 24 h. An outline of the steps: as §1
In assay [13] the test system is Staphylococcus aureus. Description: Antibacterial activity against methicillin-resistant Staphylococcus aureus ATCC 43300 measured after 24 hrs by ELISA. To be noted: ATCC 43300, 24 h. An outline of the steps: as §2
In assay [14] the test system is Staphylococcus aureus. Nature of the assay: Antibacterial activity against Staphylococcus aureus CMCC 25923 measured after 24 hrs by ELISA. Particulars: CMCC 25923, 24 h. The essentials:
as §1

Converted amounts (≈) assume the structure as drawn.

Take `COc1c(N2CCNC(C)C2)c(F)cc2c(=O)c(C(=O)O)cn(C3CC3)c12` (stereo not drawn) [GATIFLOXACIN]: the MIC was more than 341 µM in assay [1]; 0.33 µM (≈ 0.124 µg/mL) in assay [2]; 0.33 µM (≈ 0.124 µg/mL) in assay [3]; 0.67 µM (≈ 0.252 µg/mL) in assay [4]; more than 341 µM in assay [5]; 5.33 µM (≈ 2 µg/mL) in assay [6]. For the same compound, the minimum inhibitory concentration (MIC) is 1.33 µM (≈ 0.499 µg/mL) in [7]; 2.66 µM (≈ 0.999 µg/mL) in assay [8]; 5.33 µM (≈ 2 µg/mL) in assay [9]; 0.33 µM (≈ 0.124 µg/mL) in assay [10]; 2.67 µM (≈ 1 µg/mL) in assay [11]; 5.33 µM (≈ 2 µg/mL) in assay [12]. Further, the MIC in assay [13] is 1.33 µM (≈ 0.499 µg/mL); in assay [14], 0.33 µM (≈ 0.124 µg/mL).
For the compound `Cc1onc(-c2ccccc2)c1C(=O)N[C@@H]1C(=O)N2[C@@H]1SC(C)(C)[C@@H]2C(=O)O` [OXACILLIN], the MIC was more than 319 µM in [1]; 319 µM (≈ 128 µg/mL) in [2]; more than 319 µM in assay [3]; 19.9 µM (≈ 8.01 µg/mL) in assay [4]; more than 319 µM in assay [5]; more than 319 µM in [6]. In addition, the minimal inhibitory concentration (MIC) in assay [9] was more than 319 µM; in [10] it was 0.31 µM (≈ 0.124 µg/mL); in [11], 319 µM (≈ 128 µg/mL); in assay [12], more than 319 µM; in assay [13], 160 µM (≈ 64.1 µg/mL); in assay [14], 0.31 µM (≈ 0.124 µg/mL).
With `CC/C(=N/NC(N)=S)c1cn(S(=O)(=O)c2ccccc2)c2ccccc12`, the minimum inhibitory concentration (MIC) in assay [1] is more than 332 µM; in [2] it was 332 µM (≈ 128 µg/mL); in [3], 332 µM (≈ 128 µg/mL); in assay [5], more than 332 µM; in [6], 82.9 µM (≈ 32 µg/mL); in assay [9], more than 332 µM. In addition, the MIC is 64 µM (≈ 24.7 µg/mL) in assay [10], 166 µM (≈ 64.1 µg/mL) in assay [11], 332 µM (≈ 128 µg/mL) in assay [12] and 332 µM (≈ 128 µg/mL) in [14].
For the compound `CC1(C)S[C@@H]2[C@H](NC(=O)Cc3ccccc3)C(=O)N2[C@H]1C(=O)O` [PENICILLIN G], the MIC in assay [1] was more than 383 µM; in [2], 383 µM (≈ 128 µg/mL); in assay [3], more than 383 µM; in assay [4], more than 95.8 µM; in assay [5] it was more than 383 µM; in [6] it was 383 µM (≈ 128 µg/mL). The minimum inhibitory concentration (MIC) in assay [9] is 95.8 µM (≈ 32 µg/mL); in assay [10] it was 0.37 µM (≈ 0.124 µg/mL); in assay [11] it was 383 µM (≈ 128 µg/mL); in [12], more than 383 µM; in [13] it was 95.8 µM (≈ 32 µg/mL); in [14], 0.37 µM (≈ 0.124 µg/mL).
As to `C/C(=N/NC(N)=O)c1cn(S(=O)(=O)c2ccccc2)c2ccc(Br)cc12`, the MIC in assay [1] is more than 295 µM; in assay [2] it was more than 295 µM; in [3], more than 295 µM; in assay [5], more than 295 µM; in assay [6], 295 µM (≈ 128 µg/mL); in [9], more than 295 µM. Besides, the minimal inhibitory concentration (MIC) was 295 µM (≈ 128 µg/mL) in assay [10], 36.9 µM (≈ 16 µg/mL) in assay [11], more than 295 µM in assay [12] and 295 µM (≈ 128 µg/mL) in assay [14].
Consider `N=C(N)N/N=C\c1cn(S(=O)(=O)c2ccccc2)c2ccccc12`, for which the MIC in assay [1] is 46.9 µM (≈ 16 µg/mL); in assay [2], more than 375 µM; in [3], 23.5 µM (≈ 8.01 µg/mL); in assay [5], more than 375 µM; in assay [6], 11.7 µM (≈ 4 µg/mL); in assay [9], 23.5 µM (≈ 8.01 µg/mL). Further, the MIC in assay [10] turned out to be 5.87 µM (≈ 2 µg/mL); in assay [11], 46.9 µM (≈ 16 µg/mL); in [12], 46.9 µM (≈ 16 µg/mL); in [14] it was 11.7 µM (≈ 4 µg/mL).
In the case of `C/C(=N/NC(=N)N)c1cn(S(=O)(=O)c2ccccc2)c2ccc(Br)cc12`, the minimum inhibitory concentration (MIC) is 4.62 µM (≈ 2.01 µg/mL) in assay [1]; 18.5 µM (≈ 8.03 µg/mL) in [2]; 9.24 µM (≈ 4.01 µg/mL) in assay [3]; 296 µM (≈ 128 µg/mL) in [5]; 9.24 µM (≈ 4.01 µg/mL) in assay [6]; more than 296 µM in [9]. Further, the MIC in [10] was 4.62 µM (≈ 2.01 µg/mL); in assay [11], 9.24 µM (≈ 4.01 µg/mL); in assay [12], more than 296 µM; in [14], 4.62 µM (≈ 2.01 µg/mL).
With `C/C(=N/NC(N)=S)c1cn(S(=O)(=O)c2ccc(C)cc2)c2ccc(Br)cc12`, the MIC in assay [1], in assay [2], in assay [3], in [5], in assay [6] and in [9] was more than 276 µM each time. Also, the minimum inhibitory concentration (MIC) in assay [10] is 276 µM (≈ 128 µg/mL); in [11], more than 276 µM; in assay [12], more than 276 µM; in assay [14] it was 276 µM (≈ 128 µg/mL).
Regarding `COc1c(N2C[C@@H]3CCCN[C@@H]3C2)c(F)cc2c(=O)c(C(=O)O)cn(C3CC3)c12` [MOXIFLOXACIN], the minimum inhibitory concentration (MIC) in assay [1] is more than 319 µM; in [2], 0.31 µM (≈ 0.124 µg/mL); in assay [3] it was 0.31 µM (≈ 0.124 µg/mL); in assay [4], 0.62 µM (≈ 0.249 µg/mL); in [5], more than 319 µM; in [7] it was 1.25 µM (≈ 0.502 µg/mL). In addition, the MIC in [9] amounted to 9.98 µM (≈ 4.01 µg/mL); in assay [10], 0.31 µM (≈ 0.124 µg/mL); in assay [13], 1.25 µM (≈ 0.502 µg/mL); in [14], 0.31 µM (≈ 0.124 µg/mL).
Consider `CC/C(=N/NC(=N)N)c1cn(S(=O)(=O)c2ccccc2)c2ccccc12`, for which the minimal inhibitory concentration (MIC) in assay [1] is 10.8 µM (≈ 4 µg/mL); in assay [2], 43.4 µM (≈ 16 µg/mL); in assay [3] it was 43.4 µM (≈ 16 µg/mL); in assay [5], 10.8 µM (≈ 4 µg/mL); in assay [6] it was more than 347 µM; in [9], 43.4 µM (≈ 16 µg/mL). The MIC in assay [10] turned out to be 21.7 µM (≈ 8.01 µg/mL); in assay [11] it was 43.4 µM (≈ 16 µg/mL); in assay [12] it was 173 µM (≈ 64.1 µg/mL); in assay [14], 21.7 µM (≈ 8.01 µg/mL).
On to `Cc1ccc(S(=O)(=O)n2cc(/C=N\NC(N)=S)c3cc(Br)ccc32)cc1`, for which the MIC in assay [1], in assay [2], in [3], in [5], in assay [6] and in [9] was more than 284 µM in each case. In addition, the minimum inhibitory concentration (MIC) in assay [10] is 284 µM (≈ 128 µg/mL); in [11] it was more than 284 µM; in assay [12], more than 284 µM; in [14] it was more than 284 µM.
Take `C/C(=N/NC(N)=S)c1cn(S(=O)(=O)c2ccc(C)cc2)c2ccccc12`: the MIC was more than 332 µM in assay [1]; 332 µM (≈ 128 µg/mL) in [2]; 332 µM (≈ 128 µg/mL) in [3]; more than 332 µM in assay [5]; 166 µM (≈ 64.1 µg/mL) in [6]; more than 332 µM in assay [9]. The MIC in assay [10], in assay [11], in assay [12] and in assay [14] was 332 µM (≈ 128 µg/mL) each time.
As for `NC(=O)N/N=C\c1cn(S(=O)(=O)c2ccccc2)c2ccc(Br)cc12`, the MIC was more than 305 µM in assay [1]; more than 305 µM in [2]; more than 305 µM in [3]; more than 305 µM in [5]; 19.1 µM (≈ 8.03 µg/mL) in assay [6]; more than 305 µM in assay [9]. Also, the MIC in assay [10] was 38.1 µM (≈ 16.1 µg/mL); in assay [11] it was more than 305 µM; in [12] it was more than 305 µM; in assay [14], 305 µM (≈ 128 µg/mL).
Regarding `NC(=O)N/N=C\c1cn(S(=O)(=O)c2ccccc2)c2ccccc12`, the MIC in [1] is more than 374 µM; in assay [2] it was more than 374 µM; in [3], more than 374 µM; in assay [5], more than 374 µM; in assay [6] it was 93.6 µM (≈ 32 µg/mL); in [9] it was more than 374 µM. Also, the minimal inhibitory concentration (MIC) in assay [10] was 93.6 µM (≈ 32 µg/mL); in [11], more than 374 µM; in [12], more than 374 µM; in assay [14], 93.6 µM (≈ 32 µg/mL).

As usually defined, the MIC is the lowest concentration that inhibits growth of the organism. Read a low MIC as greater potency.
